High-throughput results from PubChem BioAssay.
This excerpt belongs to a sample that is enriched for hits.
INS promoter act: TRM-6 insulin promoter activation. hit rate 0.81% among 130,000. activation, % at 2 µM. TRM-6 cells, insulin promoter eGFP reporter, imaging; plate-scaled: unstimulated 0, stimulated control 100. AID 1296;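 active means activation at 2 µM above a set limit, confirmed on inspection of the cell images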;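 further: share of cells whose green reporter signal exceeds an intensity cutoff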
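Test system: human fetal islet-derived TRM-6 cells with tamoxifen-inducible insulin promoter–eGFP reporter; schedule: overnight tamoxifen, then two-day compound incubation at 37 °C; measured by: high-content imaging of fixed cells with Hoechst nuclear stain; evaluation: percent cells above green-intensity threshold, converted to percent activation versus plate controls; control set: stimulated and unstimulated wells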
A number is an active result; – = inactive.

SMILES	INS promoter act
COc1cccc(CN2CCN(Cc3cccn3-c3cccnc3)CC2CCO)c1 (centres undefined)	–
COCCN(C(=O)/C=C/c1ccccc1)c1nnc(-c2cccnc2)s1	–
Cc1ccc(Nc2nc(-c3ccc(S(=O)(=O)N4CCOCC4)cc3)cs2)cc1Cl	–
COc1ccc(C(=O)NCc2nnc(SCC(=O)Nc3nc4ccc(C)cc4s3)o2)cc1OC	–
O=C1CC(C(=O)O)S/C(=N\NC(=O)c2ccc(F)cc2)N1 (centres undefined)	–
O=C(NCc1cccnc1)C1c2ccccc2C(=O)N1C1CCCCCCC1 (centres undefined)	156
O=C(CN1CCCc2ccccc21)NCc1ccc2c(c1)OCO2	–
COc1cc(/C=C/C(=O)N2CCN(c3n[nH]c(=O)[nH]c3=O)CC2)cc(OC)c1OC	–
COC(=O)C(C(=O)OC)C(C[N+](=O)[O-])c1ccc(O)c(OC)c1 (centres undefined)	–
COc1ccc(Br)cc1C(=O)O	–
N#C/C(=C/c1ccc(N2CCCCC2)o1)C(=O)Nc1ccc2ccccc2c1	–
CC(=O)c1ccc(NC(=O)C2C3C=CC(C3=C(c3ccccc3)c3ccccc3)C2C(=O)O)cc1 (centres undefined)	–
Brc1cc2c(cc1/C=N/Nc1nc(N3CCCCC3)nc(N3CCCCC3)n1)OCO2	–
Cc1nc2ccc(Cl)cc2c(-c2ccccc2F)c1CC(=O)O	–
CCC1CCCCN1CCCNC(=O)C1CCN(S(=O)(=O)N2CCCCC2)CC1 (centres undefined)	215
CCCNC(=O)c1ccc(CN2CCOCC2)cc1	294.7
COc1ccc(/C=N/Nc2cn[nH]c(=O)c2Cl)cc1	–
COc1ccccc1N1CCN(c2ccc([N+](=O)[O-])cc2Cl)CC1	–
Cc1cccc(C)c1N(CC(=O)N1CCN(c2ccccc2F)CC1)S(C)(=O)=O	–
O=C(NCCC1=CCCCC1)C1CCN(S(=O)(=O)N2CCCC2)CC1	–
Cc1nn(CC(=O)Nc2cccc(S(N)(=O)=O)c2)c(C)c1[N+](=O)[O-]	–
O=C1/C(=C\c2ccco2)SC(=S)N1Cc1ccccc1	150
CN(C)S(=O)(=O)c1ccc(C(=O)Nc2ccc(CN3CCCC3)cc2)cc1	–
Cc1cccc(NC(=O)C2C3CCC4C(CCC32)C4(Cl)Cl)c1 (centres undefined)	–
C=C(C)CN(CC)C(=O)CSc1nc(O)cc(=O)n1C1CCCC1	–
SMILES	INS promoter act
CCC(C(=O)O)P(=O)(c1ccc(Cl)cc1)c1ccc(Cl)cc1 (centres undefined)	–
COc1ccc(C(=O)O/N=C(\N)c2ccncc2)cc1OC	–
O=C(NCCC1=CCCCC1)C1CCN(S(=O)(=O)c2ccc(Br)s2)CC1	–
COc1ccc(CNC(=O)Cn2nnc(-c3ccc(NC(=O)C4CCCCC4)cc3)n2)cc1	–
CC(C)(C)Nc1nc(NC(C)(C)C)nc(-n2ccnc2)n1	–
O=C(Nc1nnc(CCN2CCCCC2)s1)c1ccccc1Cl	–
COc1cc(NC(=O)c2cccc(C)c2)c(Cl)cc1[N+](=O)[O-]	–
CN1C(=O)CC(C(=O)O)SC1=Nc1ccc(F)cc1 (centres undefined)	425.0
O=C1C2C3C=CC(C3)C2C(=O)N1/N=C/c1cn(Cc2ccccc2)c2ccccc12 (centres undefined)	–
NS(=O)(=O)c1ccc(NC(=S)Nc2ccc(F)c(F)c2)cc1	–
COc1ccc(OC)c(NC(=O)CCNS(=O)(=O)c2ccc3c(c2)oc(=O)n3C)c1	–
CN(C)S(=O)(=O)c1ccc(C(=O)Nc2ccc(CCC(=O)N3CCCC3)cc2)cc1	448.6
CC(C)(C)NC(=O)/C(=C\c1ccccc1F)NC(=O)c1ccc([N+](=O)[O-])cc1	–
Cc1c(Cl)cccc1NCC(=O)NN=C1CCCC1	337
CCOC(=O)N(NC(=O)C(O)(C(C)C)C(C)C)c1ccccc1	112
N#C/C(=C/c1ccncc1)c1nc2ccccc2s1	–
CCNc1nc(Oc2ccc(=O)[nH]n2)nc(SC)n1	–
CC(C)(C)NC(=O)/C(=C/c1ccccc1F)NC(=O)c1ccc([N+](=O)[O-])cc1	–
COc1ccc(CNc2nc3ccccc3n2CCN2CCOCC2)cc1	462
COC(=O)c1ccc(-c2nc3ccccc3[nH]2)cc1	–
Cn1cc(/C=C2/SC(=O)N(CC(=O)Nc3ccc4c(c3)OCO4)C2=O)c2ccccc21	–
CCCn1c(SCC(=O)Nc2ccc(Cl)cc2)n[nH]c1=O	–
O=C(N1CCCCCC1)N1CCN(S(=O)(=O)N2CCCCC2)CC1	–
Cc1oc(-c2ccc(Cl)cc2)nc1CN1CCC(C(=O)NCc2cccs2)CC1	–
O=C(CCc1nc2ccccc2[nH]c1=O)OCC(=O)c1cccc2ccccc12	83
COc1cc(S(=O)(=O)Nc2ccc(C)cc2)ccc1N=Cc1c(C)[nH]n(-c2ccccc2)c1=O	–
Cc1cccc(C)c1N(CC(O)Cn1c2ccccc2c2ccccc21)S(C)(=O)=O (centres undefined)	89
